Measurements taken from ChEMBL document CHEMBL1142063, “Synthesis of omeprazole analogues and evaluation of these as potential inhibitors of the multidrug efflux pump NorA of Staphylococcus aureus” (2007).
The source made the active and inactive calls. The calls are words filed in the database; no cut-off is given here.

What was measured:
[1] = system: Staphylococcus aureus; experiment: Antibacterial activity against Staphylococcus aureus SA1199B overexpressing NorA at 30 ug by disk diffusion method; type: functional; conditions: read-out: IZ
How it was run: (§1)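 Agar diffusion on Mueller-Hinton agar (adjusted to 20 μg/ml Ca²⁺ and 10 μg/ml Mg²⁺), used plain or with the efflux inhibitor incorporated at the stated concentration. Disks were 5 μg for the fluoroquinolones and 30 μg for chloramphenicol. Plates were incubated overnight at 37°C, and inhibition zone diameters were measured. Values are means of at least three independent experiments.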

[2] = system: Staphylococcus aureus; experiment: Increase in 64 ug/ml Norfloxacin antibacterial activity against Staphylococcus aureus SA1199B mutant overexpressing NorA at 128 ug/ml by checker board method; type: functional
[3] = system: Staphylococcus aureus; experiment: Increase in 5 ug moxifloxacin antibacterial activity against Staphylococcus aureus SA1199B mutant overexpressing NorA at 128 ug/ml by disk diffusion method; type: functional; how it was run: as §1
[4] = system: Staphylococcus aureus; experiment: Increase in 5 ug Norfloxacin antibacterial activity against Staphylococcus aureus SA1199B mutant overexpressing NorA at 128 ug/ml by disk diffusion method; type: functional; how it was run: as §1
[5] = system: Staphylococcus aureus; experiment: Increase in 16 ug/ml Norfloxacin accumulation in wild type Staphylococcus aureus SA1199 at 128 ug/ml after 20 mins; type: functional
How it was run: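 Mid-exponential SA-1199 cells were washed and resuspended in 50 mM sodium phosphate, pH 7.0. They were exposed at time zero to norfloxacin at one-quarter MIC, alone or with EPI at 128 μg/ml. At 5–20 min, cells were spun through silicone-paraffin oil into orthophosphoric acid. Lysate norfloxacin was measured by C18 HPLC with fluorescence detection (ex 240, em 280 nm) and normalized to BCA protein (ng/mg). Triplicate experiments, mean reported.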

[6] = system: Staphylococcus aureus; experiment: Increase in 16 ug/ml Norfloxacin accumulation in Staphylococcus aureus SA1199B mutant overexpressing NorA at 128 ug/ml after 20 mins; type: functional
How it was run: (§2)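 SA-1199B was grown to mid-exponential phase in MH broth (4–5 h, 37°C, shaken), then washed and resuspended in 50 mM sodium phosphate, pH 7.0. Cells got norfloxacin at one-quarter MIC, alone or with inhibitor at 128 μg/ml. At 5–20 min, cells were spun through silicone-paraffin oil into orthophosphoric acid. Norfloxacin was measured by HPLC fluorescence (ex 240/[…]) as ng/mg BCA protein. Means of triplicate experiments.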

[7] = system: Staphylococcus aureus; experiment: Increase in 5 ug ciprofloxacin antibacterial activity against Staphylococcus aureus SA1199B mutant overexpressing NorA at 128 ug/ml by disk diffusion method; type: functional; how it was run: as §1
[8] = system: Staphylococcus aureus; experiment: Increase in 30 ug chloramphenicol antibacterial activity against Staphylococcus aureus SA1199B mutant overexpressing NorA at 128 ug/ml by disk diffusion method; type: functional; how it was run: as §1
[9] = system: Staphylococcus aureus; experiment: Increase in 5 ug levofloxacin antibacterial activity against Staphylococcus aureus SA1199B mutant overexpressing NorA at 128 ug/ml by disk diffusion method; type: functional; how it was run: as §1
[10] = system: Staphylococcus aureus; experiment: Increase in 5 ug ofloxacin antibacterial activity against Staphylococcus aureus SA1199B mutant overexpressing NorA at 128 ug/ml by disk diffusion method; type: functional; how it was run: as §1
[11] = system: Staphylococcus aureus; experiment: Antibacterial activity against Staphylococcus aureus; type: functional
How it was run: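 Tube broth dilution MIC against SA-1199 and NorA-overproducing SA-1199B in Mueller-Hinton broth with 20 μg/ml Ca²⁺ and 10 μg/ml Mg²⁺. Inoculum was a 4–5 h 37°C culture diluted 1/10 (≈10⁶ CFU/ml). Compound range was 512 to 1 μg/ml, dissolved in DMSO (final ≤4%).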

[12] = system: Staphylococcus aureus; experiment: Increase in 5 ug sparfloxacin antibacterial activity against Staphylococcus aureus SA1199B mutant overexpressing NorA at 128 ug/ml by disk diffusion method; type: functional; how it was run: as §1
[13] = system: Staphylococcus aureus; experiment: Increase in 16 ug/ml Norfloxacin accumulation in Staphylococcus aureus SA1199B mutant overexpressing NorA measured per milligram of cell protein at 128 ug/ml after 20 mins; type: functional, organism-based; how it was run: as §2
[14] = system: Staphylococcus aureus; experiment: Increase in 2 ug/ml Norfloxacin antibacterial activity against wild type Staphylococcus aureus SA1199 at 128 ug/ml by checker board method; type: functional
[15] = system: Staphylococcus aureus; experiment: Increase in 16 ug/ml Norfloxacin antibacterial activity against Staphylococcus aureus SA1199B mutant overexpressing NorA at 128 ug/ml after 24 hrs by time-kill curve method; type: functional, organism-based
How it was run: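 Log-phase SA-1199B inoculum at 10⁶ CFU/ml in MH broth with norfloxacin 16 μg/ml plus inhibitor 128 μg/ml, 37°C. Viable counts were taken by dilution plating in triplicate on MH agar at 0, 2, 4, 8 and 24 h. Results are expressed as log percentage survival, means of three experiments. Sensitivity limit was 1 log₁₀ CFU/ml.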

[16] = system: Staphylococcus aureus; experiment: Increase in 16 ug/ml Norfloxacin accumulation in Staphylococcus aureus SA1199B mutant overexpressing NorA measured per mg of cell protein at 128 ug/ml after 5 mins; type: functional, organism-based; how it was run: as §2
[17] = system: Staphylococcus aureus; experiment: Antibacterial activity against Staphylococcus aureus SA1199 at 5 ug by disk diffusion method; conditions: read-out: IZ
[18] = system: Staphylococcus aureus; experiment: Increase in 5 ug sparfloxacin antibacterial activity against Staphylococcus aureus SA1199B mutant overexpressing NorA at 16 ug/ml by disk diffusion method; type: functional; how it was run: as §1
[19] = system: Staphylococcus aureus; experiment: Increase in 5 ug sparfloxacin antibacterial activity against Staphylococcus aureus SA1199B mutant overexpressing NorA at 64 ug/ml by disk diffusion method; type: functional; how it was run: as §1
[20] = system: Staphylococcus aureus; experiment: Increase in 30 ug chloramphenicol antibacterial activity against Staphylococcus aureus SA1199B mutant overexpressing NorA at 16 ug/ml by disk diffusion method; type: functional; how it was run: as §1
[21] = system: Staphylococcus aureus; experiment: Increase in 5 ug levofloxacin antibacterial activity against Staphylococcus aureus SA1199B mutant overexpressing NorA at 64 ug/ml by disk diffusion method; type: functional; how it was run: as §1
[22] = system: Staphylococcus aureus; experiment: Increase in 5 ug ofloxacin antibacterial activity against Staphylococcus aureus SA1199B mutant overexpressing NorA at 64 ug/ml by disk diffusion method; type: functional; how it was run: as §1
[23] = system: Staphylococcus aureus; experiment: Increase in 30 ug chloramphenicol antibacterial activity against Staphylococcus aureus SA1199B mutant overexpressing NorA at 32 ug/ml by disk diffusion method; type: functional; how it was run: as §1
[24] = system: Staphylococcus aureus; experiment: Increase in 5 ug Norfloxacin antibacterial activity against Staphylococcus aureus SA1199B mutant overexpressing NorA at 32 ug/ml by disk diffusion method; type: functional; how it was run: as §1
[25] = system: Staphylococcus aureus; experiment: Increase in 5 ug sparfloxacin antibacterial activity against Staphylococcus aureus SA1199B mutant overexpressing NorA at 32 ug/ml by disk diffusion method; type: functional; how it was run: as §1
[26] = system: Staphylococcus aureus; experiment: Increase in 5 ug moxifloxacin antibacterial activity against Staphylococcus aureus SA1199B mutant overexpressing NorA at 32 ug/ml by disk diffusion method; type: functional; how it was run: as §1
[27] = system: Staphylococcus aureus; experiment: Increase in 5 ug ofloxacin antibacterial activity against Staphylococcus aureus SA1199B mutant overexpressing NorA at 16 ug/ml by disk diffusion method; type: functional; how it was run: as §1
[28] = system: Staphylococcus aureus; experiment: Increase in 5 ug levofloxacin antibacterial activity against Staphylococcus aureus SA1199B mutant overexpressing NorA at 32 ug/ml by disk diffusion method; type: functional; how it was run: as §1
[29] = system: Staphylococcus aureus; experiment: Increase in 5 ug moxifloxacin antibacterial activity against Staphylococcus aureus SA1199B mutant overexpressing NorA at 64 ug/ml by disk diffusion method; type: functional; how it was run: as §1
[30] = system: Staphylococcus aureus; experiment: Increase in 5 ug Norfloxacin antibacterial activity against Staphylococcus aureus SA1199B mutant overexpressing NorA at 64 ug/ml by disk diffusion method; type: functional; how it was run: as §1
[31] = system: Staphylococcus aureus; experiment: Increase in 5 ug Norfloxacin antibacterial activity against Staphylococcus aureus SA1199B mutant overexpressing NorA at 16 ug/ml by disk diffusion method; type: functional; how it was run: as §1
[32] = system: Staphylococcus aureus; experiment: Increase in 5 ug moxifloxacin antibacterial activity against Staphylococcus aureus SA1199B mutant overexpressing NorA at 16 ug/ml by disk diffusion method; type: functional; how it was run: as §1
[33] = system: Staphylococcus aureus; experiment: Increase in 5 ug ciprofloxacin antibacterial activity against Staphylococcus aureus SA1199B mutant overexpressing NorA at 16 ug/ml by disk diffusion method; type: functional; how it was run: as §1
[34] = system: Staphylococcus aureus; experiment: Increase in 5 ug levofloxacin antibacterial activity against Staphylococcus aureus SA1199B mutant overexpressing NorA at 16 ug/ml by disk diffusion method; type: functional; how it was run: as §1
[35] = system: Staphylococcus aureus; experiment: Increase in 5 ug ofloxacin antibacterial activity against Staphylococcus aureus SA1199B mutant overexpressing NorA at 32 ug/ml by disk diffusion method; type: functional; how it was run: as §1
[36] = system: Staphylococcus aureus; experiment: Increase in 30 ug chloramphenicol antibacterial activity against Staphylococcus aureus SA1199B mutant overexpressing NorA at 64 ug/ml by disk diffusion method; type: functional; how it was run: as §1
[37] = system: Staphylococcus aureus; experiment: Increase in 5 ug ciprofloxacin antibacterial activity against Staphylococcus aureus SA1199B mutant overexpressing NorA at 32 ug/ml by disk diffusion method; type: functional; how it was run: as §1
[38] = system: Staphylococcus aureus; experiment: Increase in 5 ug ciprofloxacin antibacterial activity against Staphylococcus aureus SA1199B mutant overexpressing NorA at 64 ug/ml by disk diffusion method; type: functional; how it was run: as §1
[39] = system: Staphylococcus aureus; experiment: Antibacterial activity against Staphylococcus aureus SA1199B overexpressing NorA at 5 ug by disk diffusion method; type: functional; conditions: read-out: IZ; how it was run: as §1

## O=C(N[C@H](CO)[C@H](O)c1ccc([N+](=O)[O-])cc1)C(Cl)Cl [CHLORAMPHENICOL]
[1]
  zone of inhibition at 30 µg/disc: 24 mm

## COc1ccc2[nH]c([S+]([O-])Cc3nc4cc(Cl)ccc4n4cccc34)nc2c1 (stereo not drawn)
[2]
  MIC: 4 µg/mL
[3]
  inhibition zone (IZ): 28 mm
[4]
  inhibition zone (IZ): 18 mm
[5]
  Activity: 10%
[6]
  Activity: 40%
[7]
  inhibition zone (IZ): 25 mm
[8]
  inhibition zone (IZ): 27 mm
[9]
  inhibition zone (IZ): 27 mm
[10]
  inhibition zone (IZ): 26 mm
[11]
  MIC: > 512 µg/mL
[12]
  inhibition zone (IZ): 28 mm
[13]
  Drug uptake: 400 ng/mg
[14]
  MIC: 1 µg/mL
[15]
  Activity: Active
[16]
  Drug uptake: 270 ng/mg

## C[C@H]1COc2c(N3CCN(C)CC3)c(F)cc3c(=O)c(C(=O)O)cn1c23 [LEVOFLOXACIN]
[17]
  zone of inhibition at 5 µg/disc: 30 mm

## COc1ccc2[nH]c([S+]([O-])Cc3ncc(C)c(OC)c3C)nc2c1 (stereo not drawn) [OMEPRAZOLE]
[18]
  inhibition zone (IZ): 26 mm
[19]
  inhibition zone (IZ): 27 mm
[2]
  MIC: 8 µg/mL
[20]
  inhibition zone (IZ): 24 mm
[21]
  inhibition zone (IZ): 23 mm
[22]
  inhibition zone (IZ): 20 mm
[23]
  inhibition zone (IZ): 24 mm
[24]
  inhibition zone (IZ): 6 mm
[3]
  inhibition zone (IZ): 30 mm
[4]
  inhibition zone (IZ): 14 mm
[25]
  inhibition zone (IZ): 27 mm
[5]
  Activity: 10%
[6]
  Activity: 40%
[26]
  inhibition zone (IZ): 27 mm
[7]
  inhibition zone (IZ): 22 mm
[8]
  inhibition zone (IZ): 25 mm
[9]
  inhibition zone (IZ): 25 mm
[27]
  inhibition zone (IZ): 18 mm
[28]
  inhibition zone (IZ): 21 mm
[10]
  inhibition zone (IZ): 23 mm
[29]
  inhibition zone (IZ): 29 mm
[30]
  inhibition zone (IZ): 12 mm
[31]
  inhibition zone (IZ): 6 mm
[32]
  inhibition zone (IZ): 27 mm
[33]
  inhibition zone (IZ): 13 mm
[34]
  inhibition zone (IZ): 21 mm
[35]
  inhibition zone (IZ): 18 mm
[11]
  MIC: > 512 µg/mL
[12]
  inhibition zone (IZ): 28 mm
[36]
  inhibition zone (IZ): 24 mm
[13]
  Drug uptake: 400 ng/mg
[14]
  MIC: 1 µg/mL
[37]
  inhibition zone (IZ): 15 mm
[38]
  inhibition zone (IZ): 19 mm
[16]
  Drug uptake: 270 ng/mg

## CC1COc2c(N3CCN(C)CC3)c(F)cc3c(=O)c(C(=O)O)cn1c23 (stereo not drawn) [OFLOXACIN]
[39]
  zone of inhibition at 5 µg/disc: 27 mm
